# Target: Inosine-5'-monophosphate dehydrogenase 1 (Homo sapiens, UniProt P20839)
# Test: Inhibition of human IMPDH1
# Settings: read-out: Ki(app)
# Method in brief: (§1)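 Run in duplicate with IMPDH1 at 150 nM or IMPDH2 at 50 nM, across a range of inhibitor concentrations. Buffer: 50 mM Tris pH 8.0, 100 mM KCl, 1 mM DTT, with 100 µM IMP and 100 µM NAD, at 25 °C. NADH formation followed at 340 nm. IC50 from a variable-slope sigmoidal fit of steady-state velocities; apparent Ki from the Morrison equation.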
# Sequence of Inosine-5'-monophosphate dehydrogenase 1 (P20839 whole entry): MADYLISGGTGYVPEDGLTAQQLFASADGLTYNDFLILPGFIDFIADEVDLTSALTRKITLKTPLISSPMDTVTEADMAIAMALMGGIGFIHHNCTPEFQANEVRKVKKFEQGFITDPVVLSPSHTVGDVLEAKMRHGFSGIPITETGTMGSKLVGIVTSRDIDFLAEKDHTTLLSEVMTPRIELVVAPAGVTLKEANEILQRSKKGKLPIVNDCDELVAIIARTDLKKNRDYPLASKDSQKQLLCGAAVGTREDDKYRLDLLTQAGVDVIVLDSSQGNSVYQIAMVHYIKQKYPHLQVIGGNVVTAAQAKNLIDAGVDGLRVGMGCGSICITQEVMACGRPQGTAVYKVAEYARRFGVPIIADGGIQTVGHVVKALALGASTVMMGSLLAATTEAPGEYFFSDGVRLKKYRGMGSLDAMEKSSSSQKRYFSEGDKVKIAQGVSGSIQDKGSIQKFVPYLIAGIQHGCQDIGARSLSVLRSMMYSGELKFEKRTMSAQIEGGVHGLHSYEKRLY
row,SMILES,Ki [µM]
1,COc1cc(NC(=O)NCc2cccc(/C=C/C(=O)NO)c2)ccc1-c1cnco1,2.3
2,COc1cc(NC(=O)C(=O)NCc2cccc(/C=C/C(=O)NO)c2)ccc1-c1cnco1,4.4
3,COc1cc(NC(=O)Nc2ccc(/C=C/C(=O)NO)cc2)ccc1-c1cnco1,0.3
4,COc1cc(NC(=O)C(=O)Nc2ccc(/C=C/C(=O)NO)cc2)ccc1-c1cnco1,7.1
5,COc1cc(NC(=O)Nc2cccc(/C=C/C(=O)NO)c2)ccc1C#N,8.2
6,COc1cc(NC(=O)NCc2cccc(/C=C/C(=O)NO)c2)ccc1C#N,44

# Results, then the compound that gave them:
row,Ki [µM],SMILES
1,0.46,COc1cc(NC(=O)C(=O)Nc2cccc(/C=C/C(=O)NO)c2)ccc1-c1cnco1
2,> 100,COc1cc(NC(=O)NCc2ccc(/C=C/C(=O)NO)cc2)ccc1C#N
3,17,COc1cc(NC(=O)C(=O)NCc2ccc(/C=C/C(=O)NO)cc2)ccc1-c1cnco1
4,7.8,COc1cc(NC(=O)NCc2ccc(/C=C/C(=O)NO)cc2)ccc1-c1cnco1
5,1.2,COc1cc(NC(=O)Nc2ccc(/C=C/C(=O)NO)cc2)ccc1C#N
6,0.58,COc1cc(NC(=O)Nc2cccc(/C=C/C(=O)NO)c2)ccc1-c1cnco1

# Target: Inosine-5'-monophosphate dehydrogenase 2 (Homo sapiens, UniProt P12268)
# Test: Inhibition of human IMPDH2
# Settings: read-out: Ki(app)
# Method in brief: as §1
row,SMILES,Ki [µM]
1,COc1cc(NC(=O)NCc2cccc(/C=C/C(=O)NO)c2)ccc1-c1cnco1,0.34
2,COc1cc(NC(=O)C(=O)NCc2cccc(/C=C/C(=O)NO)c2)ccc1-c1cnco1,1.5
3,COc1cc(NC(=O)Nc2ccc(/C=C/C(=O)NO)cc2)ccc1-c1cnco1,0.25
4,COc1cc(NC(=O)C(=O)Nc2ccc(/C=C/C(=O)NO)cc2)ccc1-c1cnco1,1.8
5,COc1cc(NC(=O)Nc2cccc(/C=C/C(=O)NO)c2)ccc1C#N,1.2
6,COc1cc(NC(=O)NCc2cccc(/C=C/C(=O)NO)c2)ccc1C#N,2.6

# Other lines, results leading:
row,Ki [µM],SMILES
1,0.2,COc1cc(NC(=O)C(=O)Nc2cccc(/C=C/C(=O)NO)c2)ccc1-c1cnco1
2,11,COc1cc(NC(=O)NCc2ccc(/C=C/C(=O)NO)cc2)ccc1C#N
3,1.4,COc1cc(NC(=O)C(=O)NCc2ccc(/C=C/C(=O)NO)cc2)ccc1-c1cnco1
4,1.2,COc1cc(NC(=O)NCc2ccc(/C=C/C(=O)NO)cc2)ccc1-c1cnco1
5,0.23,COc1cc(NC(=O)Nc2ccc(/C=C/C(=O)NO)cc2)ccc1C#N
6,0.12,COc1cc(NC(=O)Nc2cccc(/C=C/C(=O)NO)c2)ccc1-c1cnco1

# Tested on: not listed separately
# Test: Inhibition of nuclear extract HDAC
# Settings: not given
# Method in brief: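 HDAC nuclear extract tested with a commercial HDAC activity/inhibitor screening kit per its protocol. Inhibitors were dissolved in DMSO or methanol. IC50 from a variable-slope sigmoidal fit of end-point fractional fluorescence. Autofluorescence corrected using a compound concentration curve run under background-well conditions.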
row,SMILES,IC50 [µM]
1,COc1cc(NC(=O)NCc2cccc(/C=C/C(=O)NO)c2)ccc1-c1cnco1,0.83
2,COc1cc(NC(=O)C(=O)NCc2cccc(/C=C/C(=O)NO)c2)ccc1-c1cnco1,0.89
3,COc1cc(NC(=O)Nc2ccc(/C=C/C(=O)NO)cc2)ccc1-c1cnco1,0.55
4,COc1cc(NC(=O)C(=O)Nc2ccc(/C=C/C(=O)NO)cc2)ccc1-c1cnco1,17
5,COc1cc(NC(=O)Nc2cccc(/C=C/C(=O)NO)c2)ccc1C#N,3.4
6,COc1cc(NC(=O)NCc2cccc(/C=C/C(=O)NO)c2)ccc1C#N,0.64

# The remaining lines, values ahead:
row,IC50 [µM],SMILES
1,1.8,COc1cc(NC(=O)C(=O)Nc2cccc(/C=C/C(=O)NO)c2)ccc1-c1cnco1
2,0.036,COc1cc(NC(=O)NCc2ccc(/C=C/C(=O)NO)cc2)ccc1C#N
3,0.23,COc1cc(NC(=O)C(=O)NCc2ccc(/C=C/C(=O)NO)cc2)ccc1-c1cnco1
4,0.026,COc1cc(NC(=O)NCc2ccc(/C=C/C(=O)NO)cc2)ccc1-c1cnco1
5,0.63,COc1cc(NC(=O)Nc2ccc(/C=C/C(=O)NO)cc2)ccc1C#N
6,3,COc1cc(NC(=O)Nc2cccc(/C=C/C(=O)NO)c2)ccc1-c1cnco1

# Tested on: K562
# Test: Antiproliferative activity against human K562 cells after 72 hrs by MTS assay
# Format: functional, cell-based
# Settings: K562, 72 h
row,SMILES,IC50 [µM]
1,COc1cc(NC(=O)NCc2cccc(/C=C/C(=O)NO)c2)ccc1-c1cnco1,18
2,COc1cc(NC(=O)C(=O)NCc2cccc(/C=C/C(=O)NO)c2)ccc1-c1cnco1,> 100
3,COc1cc(NC(=O)Nc2ccc(/C=C/C(=O)NO)cc2)ccc1-c1cnco1,4.9
4,COc1cc(NC(=O)C(=O)Nc2ccc(/C=C/C(=O)NO)cc2)ccc1-c1cnco1,72
5,COc1cc(NC(=O)Nc2cccc(/C=C/C(=O)NO)c2)ccc1C#N,38
6,COc1cc(NC(=O)NCc2cccc(/C=C/C(=O)NO)c2)ccc1C#N,28

# Next, values leading:
row,IC50 [µM],SMILES
1,28,COc1cc(NC(=O)C(=O)Nc2cccc(/C=C/C(=O)NO)c2)ccc1-c1cnco1
2,5.3,COc1cc(NC(=O)C(=O)NCc2ccc(/C=C/C(=O)NO)cc2)ccc1-c1cnco1
3,3.5,COc1cc(NC(=O)NCc2ccc(/C=C/C(=O)NO)cc2)ccc1-c1cnco1
4,4,COc1cc(NC(=O)Nc2ccc(/C=C/C(=O)NO)cc2)ccc1C#N
5,> 100,COc1cc(NC(=O)Nc2cccc(/C=C/C(=O)NO)c2)ccc1-c1cnco1
